Assay results: ChEMBL document CHEMBL1157677, “Silicon switch approach in TRPV1 antagonist MK-056 and its analogues” (Bioorg Med Chem, 2010)

Experiments:
[1] = target: T1, Transient receptor potential cation channel subfamily V member 1 (Rattus norvegicus, UniProt O35433); assay: Agonist activity at TRPV1 in Sprague-Dawley rat DRG neuron assessed as intracellular 45Ca2+ influx by scintillation counting; format: functional, cell-based
[2] = target: T1, Transient receptor potential cation channel subfamily V member 1; assay: Antagonist activity at TRPV1 in Sprague-Dawley rat DRG neuron assessed as reduction of capsaicin-stimulated intracellular 45Ca2+ influx by scintillation counting; format: functional, cell-based
Summary of the method: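 Neonatal rat spinal DRG neurons, dissociated with collagenase then trypsin (30 min each, 37 °C), cultured 3 days in horse-serum DME/F12 with C6-glioma-conditioned medium. Neurons were given ⁴⁵Ca²⁺ plus capsaicin with compound for 10 min at room temperature in HEPES (10 mM, pH 7.4) Ca/Mg-free HBSS, then washed and dried.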

[3] = target: Transient receptor potential cation channel subfamily V member 1 (Rattus norvegicus) (UniProt O35433); assay: Ratio of compound IC50 to ATC-120 IC50 for TRPV1 in Sprague-Dawley rat DRG neuron
Sequence of Transient receptor potential cation channel subfamily V member 1 (Rattus norvegicus) (O35433 whole entry): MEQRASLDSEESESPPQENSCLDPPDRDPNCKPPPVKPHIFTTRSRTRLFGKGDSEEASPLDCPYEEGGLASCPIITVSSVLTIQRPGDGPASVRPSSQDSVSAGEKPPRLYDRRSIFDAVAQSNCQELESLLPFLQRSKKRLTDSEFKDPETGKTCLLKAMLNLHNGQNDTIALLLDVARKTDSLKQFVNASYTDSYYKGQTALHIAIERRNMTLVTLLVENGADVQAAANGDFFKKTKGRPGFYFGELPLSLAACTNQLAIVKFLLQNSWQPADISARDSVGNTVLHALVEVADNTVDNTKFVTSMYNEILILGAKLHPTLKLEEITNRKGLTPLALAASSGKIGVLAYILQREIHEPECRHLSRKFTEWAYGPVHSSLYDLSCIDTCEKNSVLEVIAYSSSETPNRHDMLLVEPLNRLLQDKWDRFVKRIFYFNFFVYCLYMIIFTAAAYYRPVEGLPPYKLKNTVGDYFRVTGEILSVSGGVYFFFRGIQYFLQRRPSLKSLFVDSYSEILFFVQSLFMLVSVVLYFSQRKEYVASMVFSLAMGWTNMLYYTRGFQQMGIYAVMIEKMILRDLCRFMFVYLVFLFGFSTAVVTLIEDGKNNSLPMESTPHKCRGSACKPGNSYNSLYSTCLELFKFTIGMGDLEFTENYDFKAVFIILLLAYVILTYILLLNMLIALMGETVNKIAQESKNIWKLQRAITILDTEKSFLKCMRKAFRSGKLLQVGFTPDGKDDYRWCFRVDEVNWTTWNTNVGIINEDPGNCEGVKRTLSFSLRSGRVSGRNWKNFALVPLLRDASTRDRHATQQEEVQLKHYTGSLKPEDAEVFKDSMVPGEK

[4] = target: Transient receptor potential cation channel subfamily V member 1 (Rattus norvegicus) (UniProt O35433); assay: Ratio of compound IC50 to SC-0030 IC50 for TRPV1 in Sprague-Dawley rat DRG neuron

T1 sequence (O35433 whole entry): as above

Row | EC50 [1] | IC50 [2] | Ratio IC50 [3] | Ratio IC50 [4] | Structure (SMILES)
1 | > 100 µM | 150 nM |  |  | C[Si](C)(C)c1ccc(CNC(=S)NCc2ccc(NS(C)(=O)=O)cc2)cc1
2 | > 100 µM | 50 nM |  |  | C[C@@H](NC(=S)NCc1ccc(C(C)(C)C)cc1)c1ccc(NS(C)(=O)=O)cc1
3 | > 100 µM | 40 nM |  |  | CC(C)(C)c1ccc(CNC(=S)NCc2ccc(NS(C)(=O)=O)c(F)c2)cc1
4 | > 100 µM | 210 nM | 4 | 4 | C[C@@H](NC(=S)NCc1ccc([Si](C)(C)C)cc1)c1ccc(NS(C)(=O)=O)cc1
5 | > 100 µM | 160 nM | 4 | 4 | C[Si](C)(C)c1ccc(CNC(=S)NCc2ccc(NS(C)(=O)=O)c(F)c2)cc1
6 | > 100 µM | 1200 nM |  |  | CC[Si](C)(C)c1ccc(CNC(=S)NCc2ccc(NS(C)(=O)=O)cc2)cc1
7 | > 100 µM | 1500 nM |  |  | CC[Si](CC)(CC)c1ccc(CNC(=S)N[C@H](C)c2ccc(NS(C)(=O)=O)cc2)cc1
8 | > 100 µM | 670 nM |  |  | CC[Si](C)(C)c1ccc(CNC(=S)N[C@H](C)c2ccc(NS(C)(=O)=O)cc2)cc1
9 | > 100 µM | 3100 nM |  |  | CC[Si](CC)(CC)c1ccc(CNC(=S)NCc2ccc(NS(C)(=O)=O)cc2)cc1
